PubChem BioAssay
The source made the active and inactive calls.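 The calls were made as follows, unless noted: active = viability loss from added drug above about 55%, and viability with drug at most 40%, in both replicates (limit read from the data, passing the limit was not always enough); inconclusive = both conditions met in only one replicate; inactive = neither replicate meets both conditions.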

Experiments:
[1] = reducers of endogenous Her2 protein level, primary screen, SKBR3 breast tumor cells, AlphaScreen, ATP viability (AID 461;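 active = Her2 level under about 52% in both replicate screens, with viability over 70% of control, limit read from the data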;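 as to Her2 level: lower value means less Her2 protein in the cells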;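 as to viability: percent of carrier control wells set as 100% viability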); settings: 18-24 h, measured here: SKBR3 viability, ATP luminescence, at 10 µM
[2] = molecular target: Receptor tyrosine-protein kinase erbB-2 (Homo sapiens) (UniProt P04626); experiment: as above; settings: 18-24 h, at 10 µM, stronger effect = lower value
Chain of Receptor tyrosine-protein kinase erbB-2 (Homo sapiens) (P04626 whole entry, looked up): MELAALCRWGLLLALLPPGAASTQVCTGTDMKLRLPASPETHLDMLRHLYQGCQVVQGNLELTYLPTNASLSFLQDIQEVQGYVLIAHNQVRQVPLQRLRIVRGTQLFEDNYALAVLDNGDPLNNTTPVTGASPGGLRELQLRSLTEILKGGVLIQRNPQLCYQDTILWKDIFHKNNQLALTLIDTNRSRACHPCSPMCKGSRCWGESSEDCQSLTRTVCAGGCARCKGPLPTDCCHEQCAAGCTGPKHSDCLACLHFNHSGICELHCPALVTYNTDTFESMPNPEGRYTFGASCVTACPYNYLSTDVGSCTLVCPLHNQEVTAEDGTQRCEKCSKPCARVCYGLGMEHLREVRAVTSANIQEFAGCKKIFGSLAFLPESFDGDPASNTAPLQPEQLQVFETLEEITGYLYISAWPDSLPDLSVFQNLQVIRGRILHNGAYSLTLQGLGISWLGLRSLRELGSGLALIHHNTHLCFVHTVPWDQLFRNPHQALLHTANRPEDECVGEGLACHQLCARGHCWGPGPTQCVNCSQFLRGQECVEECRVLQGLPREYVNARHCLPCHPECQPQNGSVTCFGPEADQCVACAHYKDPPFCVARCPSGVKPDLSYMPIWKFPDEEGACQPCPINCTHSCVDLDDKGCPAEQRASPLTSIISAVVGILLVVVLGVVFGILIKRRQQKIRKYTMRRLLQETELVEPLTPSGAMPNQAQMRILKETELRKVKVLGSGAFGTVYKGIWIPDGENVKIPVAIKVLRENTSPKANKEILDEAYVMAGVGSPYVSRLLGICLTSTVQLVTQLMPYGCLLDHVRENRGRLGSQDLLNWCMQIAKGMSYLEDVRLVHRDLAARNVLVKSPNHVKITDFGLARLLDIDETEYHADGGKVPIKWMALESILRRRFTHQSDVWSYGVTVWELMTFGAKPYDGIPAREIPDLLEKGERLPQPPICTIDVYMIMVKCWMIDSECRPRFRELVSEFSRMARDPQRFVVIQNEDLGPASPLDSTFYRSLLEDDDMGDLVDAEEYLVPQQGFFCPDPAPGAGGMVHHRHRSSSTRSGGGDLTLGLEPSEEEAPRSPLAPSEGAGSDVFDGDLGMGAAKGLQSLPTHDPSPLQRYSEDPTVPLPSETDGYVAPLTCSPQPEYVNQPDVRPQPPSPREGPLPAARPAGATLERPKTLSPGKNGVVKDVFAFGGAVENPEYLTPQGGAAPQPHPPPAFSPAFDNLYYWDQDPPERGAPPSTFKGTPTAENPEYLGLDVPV

[3] = SK-BR-3 cell growth inhibitors, pilot screen, 24 h, human (AID 572;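 active = viability at or below 10% of carrier control in both of two separate runs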;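 also: compound exposure lasted between 18 and 24 h rather than exactly 24 h; 100% = carrier-treated control wells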); settings: SK-BR-3 viability, CellTiter-Glo luminescence, at 10 µM, stronger effect = lower value
[4] = HUVEC growth inhibition – cell-based, human, primary screen (AID 575;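 active = viability at or below 30% in both replicate assays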;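 also: 100% = median of untreated cell wells with 0.1% DMSO on each plate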); settings: HUVEC proliferation, CellTiter-Glo luminescence, 72 h; at 10 µM; stronger effect = lower value
Procedure, shortened: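 Assay system: primary human umbilical vein endothelial cells / Buffer or medium: endothelial basal medium with 2% FBS plus growth supplements / Compound dosing: one dose, 10 µM final, 0.1% DMSO / Timing: 72 h treatment at 37 °C / Signal: CTG luminescence / Benchmarks: 32 DMSO-only cell-control wells (high), 32 MePR drug-control wells (low) per plate / Plate: collagen-coated 384-well format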

[5] = growth inhibitors of H69AR lung tumor, primary screen, human, duplicate replicates (AID 580;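 active = viability at or under a set limit in both replicates, limit being median viability minus 3 SD, cut at about 48% in these data, passing the limit was not always enough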;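 also: 100% = mean luminescence of untreated wells and 0% = no signal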); settings: H69AR lung tumor cells viability, ATP luminescence, 72 h; at 10 µM; stronger effect = lower value
[6] = reversal of MRP1-mediated doxorubicin resistance, pilot screen, H69AR cells, doxorubicin co-treatment (AID 601); settings: CellTiter-Glo, 72 h, at 10 µM; for differential viability (reversal): stronger effect = higher value
[7] = 384-well plate pilot, post-Golgi transport modulator project, inhibition of yeast transport mutant growth (AID 636; in the data active = inhibition above about 31%); settings: absorbance 615 nm, about 18 h, stronger effect = higher value
[8] = growth suppression of yeast trafficking mutant, preliminary HTS, modulators of trafficking downstream of Golgi apparatus project, 1536-format plate, OD 615 nm (AID 637; in the data active = inhibition above about 30%); settings: yeast transport mutant growth, absorbance 615 nm, 18 h; stronger effect = higher value
[9] = H69AR cells + 2 uM doxorubicin, measured here: viability with 2 uM doxorubicin, stronger effect = lower value
[10] = H69AR cells, compound alone cytotoxicity

| SMILES | viability [1] [%] | Her2 level [2] | viability [3] | viability [4] | viability [5] | differential viability (reversal) ([6]; H69AR cells + 2 uM doxorubicin) | viability [6, 9] [%] | viability [6, 10] [%] | inhibition [7] | inhibition [8] |
| --- | --- | --- | --- | --- | --- | --- | --- | --- | --- | --- |
| COC(=O)C(NC(C)=O)(Nc1nc2ccc(S(C)(=O)=O)cc2s1)C(F)(F)F (stereo not given) | 96.5 | 87.5% (inactive) | 96.5% (inactive) | 93.8% (inactive) | 102% (inactive) | 1.18% (inactive) | 101 | 102 | -2.11% (inactive) | -1.27% (inactive) |
| O=C(CN1CCCN(S(=O)(=O)c2ccc(Br)cc2)CC1)Nc1ccc2cn[nH]c2c1 | 106 | 109% (inactive) | 106% (inactive) | 73.1% (inactive) | 7.15% (active) | -13.3% (inactive) | 20.5 | 7.15 | -2.37% (inactive) | 2.79% (inactive) |
| COC(=O)c1ccc(-c2ccc(CNCC(O)c3ccccc3)o2)cc1 (stereo not given) | 111 | 101% (inactive) | 111% (inactive) | 88.8% (inactive) | 101% (inactive) | 8.78% (inactive) | 92.2 | 101 | -2.03% (inactive) | 1.83% (inactive) |
| CCCCN(C)Cc1c(C)[nH]c2c(Cl)cccc2c1=O | 84.5 | 87% (inactive) | 84.5% (inactive) | 96% (inactive) | 90.6% (inactive) | 13.7% (inactive) | 76.9 | 90.6 | -4.34% (inactive) | -2.06% (inactive) |
| Cc1ccc(C)c(S(=O)(=O)NCc2ccc(C(=O)N3CCN(C)CC3)cc2)c1 | 99.5 | 85.5% (inactive) | 99.5% (inactive) | 89.7% (inactive) | 91.7% (inactive) | 5.15% (inactive) | 86.5 | 91.7 | -5.68% (inactive) | -3% (inactive) |
| CC1=CCC2C(=O)N(c3nc(C)cc(C)n3)C(=O)C2C1 (stereo not given) | 110 | 80% (inactive) | 110% (inactive) | 101% (inactive) | 91.1% (inactive) | -3.95% (inactive) | 95 | 91.1 | -6.71% (inactive) | 0.48% (inactive) |
| Cc1cc2ncc(C(=O)Nc3ccccc3)c(C)n2n1 | 94 | 94% (inactive) | 94% (inactive) | 124% (inactive) | 99.5% (inactive) | 12.7% (inactive) | 86.8 | 99.5 | -4.34% (inactive) | -0.48% (inactive) |
| Cc1cccc(-n2ccnc2SCC(=O)Nc2cc(C)on2)c1 | 96 | 102% (inactive) | 96% (inactive) | 96.3% (inactive) | 99.1% (inactive) | 18.6% (inactive) | 80.4 | 99.1 | 0.79% (inactive) | -4.91% (inactive) |
| CCC(c1nnnn1Cc1ccco1)N(CCc1ccccc1)Cc1cc2cccc(C)c2[nH]c1=O (stereo not given) | 105 | 77.5% (inactive) | 105% (inactive) | 69.2% (inactive) | 62.9% (inactive) | -3.2% (inactive) | 66.1 | 62.9 | -5% (inactive) | -2.67% (inactive) |
| COc1cccc(NC(=O)NC2(C(F)(F)F)Oc3ccccc3O2)c1 | 91.5 | 98% (inactive) | 91.5% (inactive) | 69.1% (inactive) | 30.7% (active) | -17.4% (inactive) | 48.1 | 30.7 | -5.07% (inactive) | -0.16% (inactive) |
| CCC(=O)N(Cc1cc2c(C)ccc(C)c2[nH]c1=O)C1CCCCC1 | 86 | 71.5% (inactive) | 86% (inactive) | 79.2% (inactive) | 85.9% (inactive) | -0.72% (inactive) | 86.6 | 85.9 | -6.71% (inactive) | 0.32% (inactive) |
| CCOC(=O)C1CCN(C(c2cc3cc(C)cc(C)c3[nH]c2=O)c2nnnn2C2CCCCC2)CC1 (stereo not given) | 69.5 | 80% (inactive) | 69.5% (inactive) | 57.3% (inactive) | 62.8% (inactive) | 5.56% (inactive) | 57.2 | 62.8 | -2.6% (inactive) | 2.38% (inactive) |
| CCOC(=O)C1(C)NC(c2ccc(OC)c(OC)c2)C2C(=O)N(CC)C(=O)C21 (stereo not given) | 96.5 | 106% (inactive) | 96.5% (inactive) | 89.2% (inactive) | 101% (inactive) | 7.14% (inactive) | 93.8 | 101 | -0.41% (inactive) | -1.27% (inactive) |
| COc1cc(C2c3c(n[nH]c3C)C(=O)N2c2ccc(Br)cc2)ccc1O (stereo not given) | 95 | 62.5% (inactive) | 95% (inactive) | 73.9% (inactive) | 87.8% (inactive) | 5.68% (inactive) | 82.2 | 87.8 | -0.13% (inactive) | -1% (inactive) |
| CSc1nc(C)cc(Oc2ccc(=O)n(C)n2)n1 | 97 | 89.5% (inactive) | 97% (inactive) | 112% (inactive) | 90.5% (inactive) | 11.8% (inactive) | 78.7 | 90.5 | -3.92% (inactive) | -3.28% (inactive) |
| CCc1nn2c(N3CCOCC3)cc(C)nc2c1-c1ccc(F)cc1 | 92 | 84% (inactive) | 92% (inactive) | 86.2% (inactive) | 93.4% (inactive) | 31.5% (inactive) | 62 | 93.4 | -6.16% (inactive) | 1.75% (inactive) |

| SMILES | viability [1] [%] | Her2 level [2] | viability [3] | viability [4] | viability [5] | differential viability (reversal) ([6]; H69AR cells + 2 uM doxorubicin) | viability [6, 9] [%] | viability [6, 10] [%] | inhibition [7] | inhibition [8] |
| --- | --- | --- | --- | --- | --- | --- | --- | --- | --- | --- |
| COCc1cc(C)nc(SCC(=O)Nc2cccc(C)c2C)c1C#N | 103 | 95.5% (inactive) | 103% (inactive) | 82.3% (inactive) | 94.4% (inactive) | 11.9% (inactive) | 82.5 | 94.4 | -3.16% (inactive) | -0.48% (inactive) |
| CSc1nnc2n(CCc3ccccc3)c(=O)c3c4c(sc3n12)CCCC4 | 104 | 94% (inactive) | 104% (inactive) | 96.3% (inactive) | 102% (inactive) | 25.7% (inactive) | 76 | 102 | -1.45% (inactive) | 0.16% (inactive) |
| O=C(CSc1nc2ccccc2n1CC(=O)N1CCCC1)Nc1nccs1 | 106 | 93% (inactive) | 106% (inactive) | 98.4% (inactive) | 95.3% (inactive) | 16.4% (inactive) | 78.9 | 95.3 | -0.92% (inactive) | -6.73% (inactive) |
| CCCCOCCCNC(=O)c1ccccc1OCC | 89 | 88.5% (inactive) | 89% (inactive) | 108% (inactive) | 87.8% (inactive) | 9.53% (inactive) | 78.2 | 87.8 | -3.72% (inactive) | -4.67% (inactive) |
| Cc1nc2ccccc2c2oc(C(=O)NCc3ccccn3)cc12 | 81 | 88% (inactive) | 81% (inactive) | 81.4% (inactive) | 96.8% (inactive) | 2.25% (inactive) | 94.6 | 96.8 | -1.73% (inactive) | -2.3% (inactive) |
| COc1cc(C2=NOC(C(=O)NCc3ccc(F)cc3)C2)cc(OC)c1OC (stereo not given) | 84 | 74.5% (inactive) | 84% (inactive) | 39.9% (inactive) | 31.6% (active) | -52.3% (inactive) | 83.9 | 31.6 | -4.74% (inactive) | -1.43% (inactive) |
| O=C(Cn1cnc2c(cnn2-c2ccc(F)cc2)c1=O)N1CCCc2ccccc21 | 112 | 86.5% (inactive) | 112% (inactive) | 85.6% (inactive) | 94.4% (inactive) | -7.36% (inactive) | 102 | 94.4 | -4.67% (inactive) | -2.79% (inactive) |
| COc1ccc(/C(O)=C2/C(=O)C(=O)N(CCN(C)C)C2c2ccccn2)cc1OC (stereo not given) | 92.5 | 91.5% (inactive) | 92.5% (inactive) | 103% (inactive) | 91.5% (inactive) | 3.17% (inactive) | 88.3 | 91.5 | -4.19% (inactive) | -6.19% (inactive) |
| O=C(NCc1cccs1)C1CCN(S(=O)(=O)c2cccs2)CC1 | 103 | 89% (inactive) | 103% (inactive) | 89.8% (inactive) | 102% (inactive) | 26.9% (inactive) | 74.6 | 102 | -5.19% (inactive) | -4.29% (inactive) |
| CCOc1ccc(NC(=O)C2CC(=O)N(C(C)C)C2)cc1 (stereo not given) | 103 | 82% (inactive) | 103% (inactive) | 114% (inactive) | 99.7% (inactive) | 7% (inactive) | 92.7 | 99.7 | -2% (inactive) | 0.49% (inactive) |
| O=C(NCCN1CCOCC1)c1ccc2c(c1)N(Cc1ccccc1)C(=O)CS2 | 89.5 | 111% (inactive) | 89.5% (inactive) | 97.8% (inactive) | 99.4% (inactive) | 4.81% (inactive) | 94.6 | 99.4 | 0.67% (inactive) | -0.32% (inactive) |
| COc1ccc(C(=O)N(Cc2ccco2)C(C(=O)NC2CCCC2)c2ccc(O)cc2)cc1OC (stereo not given) | 77.5 | 85% (inactive) | 77.5% (inactive) | 76.8% (inactive) | 78.8% (inactive) | -1.66% (inactive) | 80.4 | 78.8 | -1.32% (inactive) | -8% (inactive) |
| CCS(=O)(=O)NCCc1cc2c(OC)ccc(OC)c2[nH]c1=O | 95.5 | 88.5% (inactive) | 95.5% (inactive) | 106% (inactive) | 98.8% (inactive) | 12.1% (inactive) | 86.8 | 98.8 | -9.45% (inactive) | 0.48% (inactive) |
| COCCNC(=O)CC(NS(=O)(=O)c1ccc(NC(C)=O)cc1)C(C)C (stereo not given) | 97 | 122% (inactive) | 97% (inactive) | 81.2% (inactive) | 95.1% (inactive) | 11.4% (inactive) | 83.7 | 95.1 | -4.74% (inactive) | 5% (inactive) |
| COCCn1c(SCC(=O)Nc2nnc(C)s2)nnc1-c1c[nH]c2ccccc12 | 104 | 84% (inactive) | 104% (inactive) | 111% (inactive) | 103% (inactive) | 14.8% (inactive) | 88.6 | 103 | -1.71% (inactive) | -6% (inactive) |
